Results on 53 compounds are retold here after ChEMBL document CHEMBL3817742, “Structural Basis for the Selective Binding of Inhibitors to 6-Hydroxymethyl-7,8-dihydropterin Pyrophosphokinase from Staphylococcus aureus and Escherichia coli” (J Med Chem, 2016).

Molecules are shown by their SMILES. Calls of active or inactive are those of the source. The rule behind the calls is not given here.

In experiment [1] the target is T1, 2-amino-4-hydroxy-6-hydroxymethyldihydropteridine pyrophosphokinase (Escherichia coli (strain K12), UniProt P26281).
T1 sequence (P26281 whole entry): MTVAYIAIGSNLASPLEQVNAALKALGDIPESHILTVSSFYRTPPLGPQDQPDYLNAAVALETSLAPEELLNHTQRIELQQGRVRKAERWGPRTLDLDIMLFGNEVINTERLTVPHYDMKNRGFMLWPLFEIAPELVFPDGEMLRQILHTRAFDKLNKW
The experiment is described as follows: Binding affinity to biotinylated Escherichia coli HPPK expressed in Escherichia coli BL21 (DE3) in presence of 1 mM ATP by SPR assay. A digest of the protocol: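 N-terminal His6/TEV-cleavable construct expressed in E. coli BL21(DE3), Ni-NTA purified, His-tag cleaved, then size exclusion. Minimally biotinylated via NHS-activated biotin and captured on streptavidin chip (~4900 RU). Analytes in 3-fold serial dilutions, duplicate or more; sensorgrams solvent-corrected, double-referenced.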
(SPR reads the build-up and loss of mass on a sensor chip optically.)

In experiment [2] the target is T2, 2-amino-4-hydroxy-6-hydroxymethyldihydropteridin e pyrophosphokinase (Staphylococcus aureus, UniProt X5EH84).
T2 sequence (X5EH84 whole entry): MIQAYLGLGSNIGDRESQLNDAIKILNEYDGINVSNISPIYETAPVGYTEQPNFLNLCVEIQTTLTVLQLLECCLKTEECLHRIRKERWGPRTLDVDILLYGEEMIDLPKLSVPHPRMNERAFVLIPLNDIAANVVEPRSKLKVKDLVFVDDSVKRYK
Briefly: Binding affinity to biotinylated Staphylococcus aureus HPPK in presence of 1 mM ATP by SPR assay. A digest of the protocol:
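Enzyme minimally biotinylated via maleimide-activated biotin, captured on streptavidin chip (~3800 RU). 3-fold serial dilutions, top concentration between 3 and 300 μM; 60 s contact at 30 μL·min−1, 60 s dissociation; duplicate or more; double-referenced, globally fitted where limited.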

The target of experiment [3] is T3, 2-amino-4-hydroxy-6-hydroxymethyldihydropteridin e pyrophosphokinase (Staphylococcus aureus) (UniProt X5EH84).
T3 sequence (whole entry): T2 sequence (X5EH84 whole entry)
The experiment is described as follows: Binding affinity to AMPCPP-loaded and 15N/13C-labeled Staphylococcus aureus HPPK assessed a induction of 1H-15N chemical shift perturbations by 2D 15N-FAST-HSQC NMR spectrscopy.

Experiment [4] deals with T3, 2-amino-4-hydroxy-6-hydroxymethyldihydropteridin e pyrophosphokinase (Staphylococcus aureus). The experiment is described as follows: Binding affinity to AMPCPP-loaded and 15N/13C-labeled Staphylococcus aureus HPPK assessed a induction of chemical shift changes in 15N HSQC spectra by HNCA triple resonance 3D NMR spectroscopy.

As to `Nc1nc2[nH]c(SCc3ccc(F)c(F)c3)nc2c(=O)[nH]1`, the dissociation constant (Kd) (commonly a measure of binding affinity in units of concentration) stood at 2000 nM in experiment [1] and 290 nM in experiment [2].

On to `Nc1nc2[nH]c(SCc3c(F)cccc3F)nc2c(=O)[nH]1`, for which the Kd came out at 1760 nM in experiment [1] and 120 nM in experiment [2]. Moreover, the result in experiment [3] and in experiment [4] was Active.

For `COCCSc1nc2c(=O)[nH]c(N)nc2[nH]1`, the Kd was found to be 52000 nM in experiment [1] and 2760 nM in experiment [2].

In the case of `Nc1nc(O)c2[nH]c(SCc3ccc(Cl)cc3)nc2n1`, the equilibrium dissociation constant (Kd) came to 4300 nM in experiment [1] and 1240 nM in experiment [2].

Take `COc1ccc(C(=O)CSc2nc3nc(N)[nH]c(=O)c3[nH]2)cc1`: the result in experiment [3] was Active.

On to `Nc1nc2[nH]c(SCc3ccccc3Cl)nc2c(=O)[nH]1`, for which, in experiment [2], the Kd came out at 1300 nM.

`Nc1nc2[nH]c(SCc3cccc(F)c3)nc2c(=O)[nH]1`: the dissociation constant (Kd) in experiment [1] was determined as 2600 nM; in experiment [2] it was 220 nM.

In the case of `Nc1nc2[nH]c(SCc3cccc(Br)c3)nc2c(=O)[nH]1`, the equilibrium dissociation constant (Kd) is 7100 nM in experiment [1] and 3100 nM in experiment [2].

With `N#Cc1ccc(CSc2nc3nc(N)[nH]c(=O)c3[nH]2)cc1`, the result in experiment [3] and in experiment [4] was Active.

For the compound `Nc1nc2[nH]c(SCc3ccc(F)cc3F)nc2c(=O)[nH]1`, the Kd in experiment [1] was determined as 1400 nM; in experiment [2], 260 nM.

As for `N#Cc1cc(F)ccc1CSc1nc2c(=O)[nH]c(N)nc2[nH]1`, the dissociation constant Kd in experiment [1] came to 38000 nM; in experiment [2], 1200 nM.

In the case of `Nc1nc2[nH]c(SCc3cccc(C(=O)O)c3)nc2c(=O)[nH]1`, the Kd in experiment [1] was found to be 26000 nM; in experiment [2] it was 2600 nM.

Regarding `COc1cccc(CSc2nc3c(=O)[nH]c(N)nc3[nH]2)c1`, the Kd in experiment [1] came to 1800 nM; in experiment [2], 650 nM.

As to `Cc1cccc(CSc2nc3c(=O)[nH]c(N)nc3[nH]2)c1C`, the values for the dissociation constant Kd in experiment [1] and in experiment [2] were 6100 nM and 841 nM, respectively.

`Cc1cccc(CSc2nc3c(=O)[nH]c(N)nc3[nH]2)c1`: the Kd in experiment [1] was 1700 nM; in experiment [2], 380 nM.

For `Cc1ccc(F)c(CSc2nc3c(=O)[nH]c(N)nc3[nH]2)c1`, the figures for the Kd in experiment [1] and in experiment [2] were 965 nM and 210 nM, respectively.

Consider `N#Cc1ccccc1CSc1nc2c(=O)[nH]c(N)nc2[nH]1`, for which the dissociation constant (Kd) in experiment [1] came to 23000 nM; in experiment [2] it was 510 nM.

For `Nc1nc2[nH]c(SCc3ccc(F)cc3)nc2c(=O)[nH]1`, the Kd in experiment [1] was 3900 nM; in experiment [2], 300 nM.

For `Nc1nc2[nH]c(SCc3ccc(C(F)(F)F)cc3)nc2c(=O)[nH]1`, in experiment [2], the Kd came out at 1930 nM.

In the case of `Cc1cc(F)ccc1CSc1nc2c(=O)[nH]c(N)nc2[nH]1`, the Kd in experiment [1] was determined as 16300 nM; in experiment [2], 1970 nM.

For the compound `Nc1nc2[nH]c(SCc3ccc(OC(F)(F)F)cc3)nc2c(=O)[nH]1`, the Kd was determined as 5200 nM in experiment [1] and 2100 nM in experiment [2].

For `Nc1nc2[nH]c(SCc3ccccc3F)nc2c(=O)[nH]1`, the outcome in experiment [3] was Active.

For the compound `Nc1nc2[nH]c(SCc3ccc(Br)cc3)nc2c(=O)[nH]1`, the Kd turned out to be 2130 nM in experiment [1] and 950 nM in experiment [2].

With `Cc1cc(CSc2nc3c(=O)[nH]c(N)nc3[nH]2)ccc1F`, the results for the Kd in experiment [1] and in experiment [2] were 10100 nM and 3600 nM, respectively.

`Nc1nc2[nH]c(SCc3cccc(Cl)c3)nc2c(=O)[nH]1`: the Kd in experiment [1] is 1700 nM; in experiment [2], 570 nM.

Consider `CCN(CC)C(=O)CSc1nc2c(=O)[nH]c(N)nc2[nH]1`, for which the results for the Kd in experiment [1] and in experiment [2] were 74200 nM and 11000 nM, respectively.

Consider `N#Cc1cc(CSc2nc3c(=O)[nH]c(N)nc3[nH]2)ccc1F`, for which the equilibrium dissociation constant (Kd) is 5300 nM in experiment [1] and 2100 nM in experiment [2].

Consider `COc1ccc(CSc2nc3c(=O)[nH]c(N)nc3[nH]2)c(F)c1`, for which the dissociation constant (Kd) in experiment [1] stood at 950 nM; in experiment [2], 300 nM.

For `CNC(=O)CSc1nc2c(=O)[nH]c(N)nc2[nH]1`, the Kd in experiment [1] was found to be 50000 nM; in experiment [2], 8800 nM.

As for `N#Cc1cccc(CSc2nc3c(=O)[nH]c(N)nc3[nH]2)c1`, the dissociation constant (Kd) in experiment [1] was determined as 3500 nM; in experiment [2] it was 770 nM.

For the compound `Nc1nc2[nH]c(SCCCO)nc2c(=O)[nH]1`, the Kd was determined as 68000 nM in experiment [1] and 4600 nM in experiment [2].

Take `Nc1nc2[nH]c(SCc3cc(C(F)(F)F)cc(C(F)(F)F)c3)nc2c(=O)[nH]1`: the Kd in experiment [2] is 1200 nM.

For the compound `Nc1nc2[nH]c(S)nc2c(=O)[nH]1`, in experiment [1], the equilibrium dissociation constant (Kd) was 160000 nM.

Regarding `Cc1cc(C)cc(CSc2nc3c(=O)[nH]c(N)nc3[nH]2)c1`, the Kd in experiment [1] amounted to 6900 nM; in experiment [2], 2300 nM.

Turning to `Nc1nc2[nH]c(SCC(=O)c3ccc(Br)cc3)nc2c(=O)[nH]1`, the dissociation constant (Kd) in experiment [1] was found to be 700 nM; in experiment [2], 570 nM.

For the compound `Cc1cccc(CSc2nc3c(=O)[nH]c(N)nc3[nH]2)c1F`, the Kd in experiment [1] amounted to 10700 nM; in experiment [2], 2800 nM.

As to `Nc1nc2[nH]c(SCc3ccccc3)nc2c(=O)[nH]1`, the outcome in experiment [3] and in experiment [4] was Active.

For the compound `Nc1nc2[nH]c(SCc3cccc(OC(F)(F)F)c3)nc2c(=O)[nH]1`, the Kd amounted to 5700 nM in experiment [1] and 1610 nM in experiment [2].

Consider `Nc1nc2[nH]c(SCC(O)CO)nc2c(=O)[nH]1` (stereo not drawn), for which the Kd came to 82000 nM in experiment [1] and 13400 nM in experiment [2].

On to `Cc1ccccc1CSc1nc2c(=O)[nH]c(N)nc2[nH]1`, for which the Kd turned out to be 2500 nM in experiment [1] and 470 nM in experiment [2].

For `Nc1nc2[nH]c(SCCN3CCCC3=O)nc2c(=O)[nH]1`, the dissociation constant (Kd) in experiment [2] was 7900 nM.

For the compound `Nc1nc2[nH]c(SCC(O)C(F)(F)F)nc2c(=O)[nH]1` (stereo not drawn), the dissociation constant Kd in experiment [1] turned out to be 97000 nM; in experiment [2], 3600 nM.

Consider `Nc1nc2[nH]c(SCc3ccccc3Br)nc2c(=O)[nH]1`, for which the Kd in experiment [1] turned out to be 8500 nM; in experiment [2], 1500 nM.

On to `COc1ccc(CSc2nc3c(=O)[nH]c(N)nc3[nH]2)cc1`, for which the results for the dissociation constant Kd in experiment [1] and in experiment [2] were 2200 nM and 520 nM, respectively.

On to `Cc1ccc(C)c(CSc2nc3c(=O)[nH]c(N)nc3[nH]2)c1`, for which the results for the equilibrium dissociation constant (Kd) in experiment [1] and in experiment [2] were 12600 nM and 1700 nM, respectively.

Consider `Nc1nc2[nH]c(SCc3ccccc3[N+](=O)[O-])nc2c(=O)[nH]1`, for which the equilibrium dissociation constant (Kd) in experiment [1] is 5700 nM; in experiment [2], 540 nM.

`N#Cc1ccc(CSc2nc3c(=O)[nH]c(N)nc3[nH]2)c(F)c1`: the figures for the Kd in experiment [1] and in experiment [2] were 2700 nM and 590 nM, respectively. For the same compound, the result in experiment [3] and in experiment [4] was Active.

As to `CCN(C)C(=O)C(C)Sc1nc2c(=O)[nH]c(N)nc2[nH]1` (stereo not drawn), the values for the Kd in experiment [1] and in experiment [2] were 120000 nM and 46000 nM, respectively.

Take `Nc1nc2[nH]c(SCCO)nc2c(=O)[nH]1`: the dissociation constant (Kd) in experiment [1] was 89200 nM; in experiment [2] it was 7600 nM.

As to `CC(C)CNC(=O)CSc1nc2c(=O)[nH]c(N)nc2[nH]1`, the dissociation constant (Kd) was 59400 nM in experiment [1] and 13000 nM in experiment [2].

For `CN(C)C(=O)CSc1nc2c(=O)[nH]c(N)nc2[nH]1`, the dissociation constant Kd stood at 53000 nM in experiment [1] and 1500 nM in experiment [2].

With `Nc1nc2[nH]c(SCc3cccc([N+](=O)[O-])c3)nc2c(=O)[nH]1`, the Kd in experiment [1] came out at 5800 nM; in experiment [2], 1400 nM.

For the compound `Nc1nc2[nH]c(SCCC3OCCCO3)nc2c(=O)[nH]1`, the results for the dissociation constant Kd in experiment [1] and in experiment [2] were 23300 nM and 7900 nM, respectively.
